This is a sample that favours compounds with a hit; in the whole collection about 2.9% have one here.
H9c2 TAG inh: reduces triacylglycerol accumulation in H9c2 cells; inhibition, % at 12.5 µM; Nile Red lipid (TAG) fluorescence; cells loaded with 200 µM oleic acid; 0.66% of 230,000 active;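 active = pattern-corrected inhibition of lipid staining of at least 50% with the nuclear-stain viability signal not falling by more than 50%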;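 also: 0% = DMSO wells and 100% = triacsin C control wells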
Calb FLC: affects C. albicans growth with fluconazole; C. albicans CaCi-2 + fluconazole, Alamar Blue growth, 48 h; growth inhibition, % (no concentration beside the values); 0.57% of 300,000 active; AID 1979;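 active = growth inhibition above about 58% in most replicates, limit read from the data, passing the limit was not always enough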;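 also: all wells also contain fluconazole at 8 µg/ml as a sub-toxic cotreatment; 0% = median of DMSO wells and 100% = median of geldanamycin control wells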
MC4R antag cAMP: human MC4R antagonism in cAMP assay. P32245. MC4R-expressing cells, MTII-stimulated cAMP, LANCE TR-FRET. inhibition, % at 6.5 µM. 0.48% of 360,000 active;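 active = inhibition above its plate's cutoff, the mean of tested wells on that plate plus 3 SD, cut at about 29% in these data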;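 also: 0% = Melanotan II alone and 100% = Melanotan II plus saturating MCL0020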
Target sequence (P32245 whole entry, looked up): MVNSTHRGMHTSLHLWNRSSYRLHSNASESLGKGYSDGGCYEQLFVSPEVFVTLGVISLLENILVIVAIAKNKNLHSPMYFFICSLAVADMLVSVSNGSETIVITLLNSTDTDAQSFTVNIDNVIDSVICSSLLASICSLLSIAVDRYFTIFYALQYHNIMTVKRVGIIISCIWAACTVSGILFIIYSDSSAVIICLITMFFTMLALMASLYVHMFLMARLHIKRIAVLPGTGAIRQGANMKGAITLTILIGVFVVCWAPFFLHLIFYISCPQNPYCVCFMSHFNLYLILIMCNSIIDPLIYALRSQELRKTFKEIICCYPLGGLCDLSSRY
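Material: human MC4R-expressing U2OS cells. Probe or stimulus: Melanotan II challenge. Dosing: 6.5 µM single dose. Times: 30-min compound, 1-h challenge, 1-h detection, room temperature. Technique: TR-FRET with Eu-cAMP and labeled anti-cAMP, 671 nm. Replication: singlicate.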
MC4R barr agon: human MC4R agonism via beta-arrestin; activation, % at 8.9 µM; U2OS MC4R beta-arrestin complementation, luminescence; percent of melanotan II response, DMSO zero; 0.98% of 360,000 active; AID 540308; P32245;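 active = activation above a per-plate cutoff, the mean activation of sample wells on that plate plus 3 SD, cut at about 8% in these data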
Efflux pump inh: inhibitors of Candida antifungal efflux pumps expressed in yeast; S. cerevisiae Candida pump triplex, Nile Red efflux; inhibition, % at 10 µM; 0.44% of 330,000 active;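 active = plate passing quality check with inhibition over a set limit, or well fluorescence over plate mean plus 4 SD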;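 also: Nile Red retained in pooled yeast measured as flow cytometry median fluorescence; 0% = buffer negative control and 100% = Enniatin B positive control; higher means more Nile Red kept so more efflux inhibition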
GalR3 antagonist: blocks the human galanin receptor 3 | 0.44% of 360,000 active | AID 651719 | HEK293 GalR3-CNG cAMP membrane potential fluorescence; galR3 body fused to GalR1 C-terminus | inhibition, % at 3 µM | O60755;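 active = inhibition above the screen-wide average plus 3 SD, cut at about 13% in these data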;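 also: forskolin and galanin both at EC90 stimulate the cells; cAMP rise reported by CNG channel membrane potential dye signal; 0% = forskolin plus galanin with DMSO and 100% = forskolin alone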
Target sequence (O60755 1-299 limits assumed): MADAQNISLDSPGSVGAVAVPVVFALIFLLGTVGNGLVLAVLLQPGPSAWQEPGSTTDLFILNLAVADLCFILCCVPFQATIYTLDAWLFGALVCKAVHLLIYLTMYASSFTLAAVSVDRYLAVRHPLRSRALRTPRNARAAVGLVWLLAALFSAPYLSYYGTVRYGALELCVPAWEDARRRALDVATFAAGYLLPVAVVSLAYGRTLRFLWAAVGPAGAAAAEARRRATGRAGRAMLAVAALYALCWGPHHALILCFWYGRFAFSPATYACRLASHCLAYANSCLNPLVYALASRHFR
MC4R barr ag: human MC4R beta-arrestin agonism confirmation | shares compounds with MC4R barr agon | U2OS MC4R beta-arrestin recruitment, luminescence; scaled DMSO 0%, Melanotan II 100% | activation, % at 8.9 µM | 31% of 2,400 active;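 active = mean activation across replicates above the hit cutoff set in the earlier primary screen, cut at about 8% in these data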
MOR-DOR barr ag: OPRM1-OPRD1 heterodimer agonism counter-screen; U2OS PathHunter beta-arrestin, beta-gal luminescence; percent of deltorphin B response, DMSO zero; 5.8% of 2,400 active; shares compounds with MC4R barr agon; AID 602194; activation, % at 9.2 µM;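 active = mean activation across replicates exceeds the hit threshold derived in the earlier primary screen, cut at about 18% in these data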;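 also: 100% = deltorphin B at 0.9 µM final and 0% = DMSO alone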
* = called active by the depositor; ? = inconclusive; nt = no result given.

SMILES	H9c2 TAG inh	Calb FLC	MC4R antag cAMP	MC4R barr agon	Efflux pump inh	GalR3 antagonist	MC4R barr ag	MOR-DOR barr ag
COc1cccc(N/C(SCc2cccc([N+](=O)[O-])c2)=C(/C#N)C(N)=O)c1	3	-6	2	-2	0	0	nt	nt
Cc1cc(C)c(OCC(=O)Nc2ccc(NC(=O)c3ccco3)cc2)c([N+](=O)[O-])c1	nt	nt	4	13*	0	0	1	3
NC(c1csc(NC(=O)Nc2cccc(Cl)c2)n1)C1CCCCC1 (stereo not given)	133	nt	-3	13*	nt	-8	20*	18
C[C@@H]1ON(C)[C@H]2C[C@H]3c4cc(-c5cccc(F)c5)ccc4CCN3C(=O)[C@@H]12	-15	nt	9	1	nt	2	nt	nt
O=[N+]([O-])c1cc(/C=N/O)ccc1SCc1ccccc1Cl	nt	34	-13	18*	0	-4	6	6
Cc1ccc(NC(=O)COC(=O)c2ccccc2Nc2ccccc2)cc1	-20	-6	-6	13*	0	-4	3	5
O=C(CNC(=S)NC(=O)c1ccc(Cl)cc1)c1ccccc1	nt	-2	-1	12*	0	1	2	3
CC(C)(C)OC(=O)N[C@@H](Cc1ccccc1)c1nnc(SCC(=O)c2ccc(Cl)cc2)o1	nt	-18	-1	35*	0	-6	2	3
CCCCCCCCC(c1nc2ccccc2[nH]1)N1CCN=C(c2ccccc2)C1=O (stereo not given)	nt	nt	nt	nt	nt	-5	nt	nt
CCOC(=O)[C@]12CCCC=C1N(Cc1ccc(Cl)cc1Cl)C(=O)[C@H](CC(=O)NCc1ccc(OC)c(OC)c1)C2	nt	nt	nt	nt	nt	-3	nt	nt
COc1ccc(Cn2c(SCc3cc(C)ccc3C)nc3cc(OC)c(OC)cc3c2=N)cc1	112*	-7	10	21*	0	-5	7	20*
COc1ccc(S(=O)(=O)CC(=O)Nc2nnc(C(F)(F)F)s2)cc1	-7	-14	10	-4	0	-4	nt	nt
COc1ccc(NC(=O)c2ccccc2NC(=O)c2ccccc2)cc1	nt	1	3	9.6*	0	-7	2	5
CCCCC(=O)Nc1cccc(NC(=S)NC(=O)COc2ccccc2Cl)c1	-21	7	2	18*	0	-4	13*	2
CO[C@H]1CN(C)C(=O)c2cc(NC(=O)c3ccccc3)ccc2OC[C@H](C)NC[C@@H]1C	nt	nt	nt	nt	nt	-4	nt	nt
NC(=O)CC(NC(=O)c1ccc(Br)cc1)c1ccc(NCCc2ccc(F)cc2)c([N+](=O)[O-])c1 (stereo not given)	nt	-11	3	13*	0	-4	-1	3
CCCCn1c(N)c(N(C(=O)CSc2nncn2-c2ccccc2C)C2CCCC2)c(=O)[nH]c1=O	0	nt	9	0	nt	-4	nt	nt
COc1ccc(C(O)c2nc(-c3ccc(F)cc3OC)cs2)cc1 (stereo not given)	-6	nt	6	1	nt	-5	nt	nt
Cc1ccc(NC(=S)NC(=O)c2ccc(-c3ccc(Cl)cc3)o2)c(O)c1	nt	?	7	16*	0	-8	21*	2
COc1cccc(-c2cnc3c(NC=O)cc(-c4ccoc4)cn23)c1	5	nt	-2	44*	nt	-7	34*	0
Cc1nn(-c2ccccc2)c(Cl)c1/C=N/Nc1nc2ccccc2[nH]1	17	-10	-1	12*	0	-8	3	10
CCCCN(C=O)c1c(CC)nc2c(OCc3cccc(Cl)c3)cccn12	-29	nt	4	0	nt	-8	nt	nt
CN1C(=O)[C@@]2(O[C@H]3[C@H]4C=C[C@@H]([C@H]5C(=O)N(Cc6ccccc6)C(=O)[C@@H]45)N3C3=C2C(=O)CC3)c2ccccc21	nt	nt	nt	nt	nt	-5	nt	nt
C/C(=N/OCO/N=C(\C)c1ccccc1F)c1ccccc1F	nt	12	2	9.6*	0	-3	-1	4
O[C@@H](Cc1ccccc1)[C@@H](/C=C/c1ccccc1)N(Cc1ccccc1)Cc1ccccc1	nt	nt	nt	nt	nt	-6	nt	nt
SMILES	H9c2 TAG inh	Calb FLC	MC4R antag cAMP	MC4R barr agon	Efflux pump inh	GalR3 antagonist	MC4R barr ag	MOR-DOR barr ag
O=C(c1nc2nc(-c3ccccc3)cc(C(F)(F)F)n2n1)N1CCOCC1	6	14	-1	-2	0	1	nt	nt
CC(=O)c1cccc(-c2cnc3c(NC=O)cc(-c4ccccc4)cn23)c1	-16	nt	-2	9.6*	nt	-6	13*	4
COc1ccc(C(C(=O)NC2CCCC2)n2c(CSCCOc3ccccc3)nc3ccccc32)cc1 (stereo not given)	nt	nt	nt	nt	nt	-1	nt	nt
NC(=O)c1c(N)[nH]c(C(=O)c2ccccc2)c1-c1ccc2ccccc2c1	nt	nt	nt	nt	nt	-2	nt	nt
O=c1c(Cl)c(N/N=C/c2ccc(Cl)cc2)cnn1-c1ccccc1	4	-8	3	18*	0	-3	9.4*	5
Nc1ncnc2c1ncn2[C@@H]1O[C@H](C(=O)N[C@H](CO)Cc2ccc(O)cc2)[C@@H](O)[C@H]1O	nt	nt	nt	nt	nt	-5	nt	nt
CCSc1nnc(NC(=O)C2CC2c2ccccc2)s1 (stereo not given)	nt	-6	-5	15*	0	-1	6	7
O=C(Cc1cccs1)NCCSc1c(-c2ccc(Cl)cc2)[nH]c2ccccc12	19	-6	8	3	0	nt	nt	nt
O=C(CN1C(=O)c2ccccc2S1(=O)=O)Nc1ncc(Cl)cc1Cl	-10	nt	11	-1	0	0	nt	nt
CC(C)Cc1nc(C(N)=O)c2[nH]c(=O)n(-c3ccc(F)cc3)c2n1	-12	-1	16	2	0	3	nt	nt
COc1cc(-c2cc(NC=O)c3ncc(-c4cccc(C(F)(F)F)c4)n3c2)cc(OC)c1OC	38	nt	-28	22*	nt	4	19*	8
CCN(c1ccc(Cl)cc1)S(=O)(=O)c1nnc(NC(=O)C(C)C)s1	nt	-4	-4	10*	0	-11	1	6
O=C1CN(C(=O)COC(=O)/C=C/c2ccc(OC(F)F)cc2)c2ccccc2N1	nt	-4	-5	11*	0	-3	-1	3
O=C1CCC(C(=O)N2CCN(c3cnccn3)CC2)CN1CCc1ccccc1 (stereo not given)	4	nt	-2	1	nt	-5	nt	nt
O=C(Nc1c(Cl)cccc1Cl)c1ccc(-c2ccccc2)cc1	nt	4	-1	21*	0	-7	-1	11
CCn1c(SCC(=O)Nc2nccs2)nnc1-c1cc2cccc(OC)c2o1	40	-3	5	-2	nt	-3	nt	nt
COc1cccc2sc(N(CCCN(C)C)C(=O)c3sc4ccccc4c3Cl)nc12	nt	-17	-11	17*	0	-8	20*	24*
COc1cccc(-c2cnc3c(NC(C)=O)cc(-c4ccc(C(=O)N5CCOCC5)cc4)cn23)c1	22	nt	19	15*	nt	-6	20*	3

Screens as filed in PubChem BioAssay.
